Experimental data: PubChem BioAssay AID504382 (The Scripps Research Institute Molecular Screening Center, 2011)
The campaign covered roughly 2,500 compounds. About 460 (18%) were called active.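 How the source made its calls: active means mean activation above a cutoff of low control average plus 3 SD from the earlier screen (cut at about 12% in these data); inactive means the rest.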 These entries were drawn from the full list.

Experiment: compound fluorescence interference without thin filaments, confirmation, artefact control for cardiac RTF calcium sensitizer project, biochemical (AID 504382)
Details: IANBD fluorescence interference counterscreen, buffer, EC20 Ca2+; at 7.2 µM; active compounds read high; scaled: EC20 calcium 0, EC100 calcium 100
Procedure, shortened: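 Medium: MOPS buffer, 190 mM, with KCl, MgCl2, EGTA, NTA, DTT, pH 7.20; Dosing: one dose of 7.2 µM, 0.7% DMSO; Probe or stimulus: calcium at EC20 level, 0.472 mM final; Incubation: 15 min, 25 °C; Evaluation: compound fluorescence interference relative to control well signal range; Signal: fluorescence, 480/540 nm.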

Q: With `C=CCn1c(O)c(CN2CCN(Cc3ccccc3)CC2)c(C)c(C#N)c1=O` as the molecule, how does the fluorescence artifact activation read?
A: Its fluorescence artifact activation is 0.03% (inactive).

Q: For `O=C(Cn1c2[n+](c3ccc(C(F)(F)F)cc31)CCCCC2)Nc1ccccc1`, which fluorescence artifact activation is on record?
A: The fluorescence artifact activation was 0.33% (inactive).

Q: With `CC(=O)Nc1ccc(Nc2cc(N(C)C)c3nonc3c2[N+](=O)[O-])cc1` as the molecule, how does the fluorescence artifact activation read?
A: The fluorescence artifact activation was 33.2% (active).

Q: Which fluorescence artifact activation does the source give for `CCCN1C(=O)/C(=C/C=C2\N(CC)c3ccccc3C2(C)C)SC1=S` here?
A: The fluorescence artifact activation was 0.48% (inactive).

Q: For `COc1cc(/C=C2\CCC(C)C3=C(c4cc(OC)c(OC)c(OC)c4)C(C#N)=C(N)OC32)cc(OC)c1OC` (stereo unspecified), which fluorescence artifact activation is on record?
A: Its fluorescence artifact activation is 14.5% (active).

Q: Which fluorescence artifact activation does the source give for `COc1c(Cl)ccc(Cl)c1C(=O)NCc1ccco1` here?
A: The fluorescence artifact activation was 0.03% (inactive).

Q: With `CC(C)c1ccc(/C=C2\Oc3c(ccc(O)c3CN3CCN(C)CC3)C2=O)cc1` as the molecule, how does the fluorescence artifact activation read?
A: The fluorescence artifact activation was -0.06% (inactive).

Q: For `CCOC(=O)N1CCC(NC(=O)c2cccs2)CC1`, which fluorescence artifact activation is on record?
A: Its fluorescence artifact activation is -0.01% (inactive).

Q: Which fluorescence artifact activation does the source give for `CCOc1ccc(C(=O)NC2CCN(C(=O)Nc3ccccc3OC)CC2)cc1` here?
A: The fluorescence artifact activation was -0.03% (inactive).

Q: With `CCC1C/C(=C\c2cc(OC)c(OC)cc2OC)C(=O)/C(=C/c2cc(OC)c(OC)cc2OC)C1` (stereo unspecified) as the molecule, how does the fluorescence artifact activation read?
A: Its fluorescence artifact activation is 5.41% (inactive).

Q: Which fluorescence artifact activation does the source give for `C#CCSc1nc2[nH]ncc2c(=O)[nH]1` here?
A: Its fluorescence artifact activation is 0.09% (inactive).

Q: With `Cc1ccc(NC(=O)/C(C#N)=C/c2ccc(C)s2)c(C)c1` as the molecule, how does the fluorescence artifact activation read?
A: Its fluorescence artifact activation is 0.06% (inactive).

Q: With `Cc1ccccc1-c1noc(-c2cccs2)n1` as the molecule, how does the fluorescence artifact activation read?
A: Its fluorescence artifact activation is 5.07% (inactive).

Q: Which fluorescence artifact activation does the source give for `C#CCOCCOCCOCCNc1nc(N2CCN(C(=O)Cn3cc(CCCCN)nn3)CC2)nc(N2CCN(C(=O)Cn3cc(CC(C)O)nn3)CC2)n1` (stereo unspecified) here?
A: The fluorescence artifact activation was -0.09% (inactive).

Q: Which fluorescence artifact activation does the source give for `N=C1/C(=C\c2coc3ccccc3c2=O)C(=O)N=C2SC(c3ccncc3)=NN12` here?
A: The fluorescence artifact activation was 7.67% (inactive).

Q: For `O=C(N/N=C/c1ccccc1OC(=O)c1ccc2c(c1)OCO2)c1cccc(F)c1`, which fluorescence artifact activation is on record?
A: Its fluorescence artifact activation is 17.8% (active).

Q: With `O=C(CSc1nnc(COc2ccccc2)o1)N1CCN(c2ccccc2)CC1` as the molecule, how does the fluorescence artifact activation read?
A: Its fluorescence artifact activation is 12% (active).

Q: For `Cc1[nH]c2ccccc2c1/C=C/c1cc[n+](C)cc1`, which fluorescence artifact activation is on record?
A: The fluorescence artifact activation was 3% (inactive).

Q: For `O=C(C1=C[C@@H](c2ccc(Br)cc2)C[C@@H](OCc2ccc(CO)cc2)O1)N1CCN(Cc2ccc3c(c2)OCO3)CC1`, which fluorescence artifact activation is on record?
A: Its fluorescence artifact activation is 0.02% (inactive).

Q: For `CC1(c2ccc(OC(F)F)cc2)NC(=O)N(CC(=O)Nc2ccc(F)cc2)C1=O` (stereo unspecified), which fluorescence artifact activation is on record?
A: Its fluorescence artifact activation is 0% (inactive).

Q: With `C=CCOc1ccn(C)c(=O)n1` as the molecule, how does the fluorescence artifact activation read?
A: Its fluorescence artifact activation is 2.39% (inactive).

Q: With `CCCNC(=O)c1ccc(N2CCC3(CC2)CC(c2cccc(Br)c2)=NO3)c(NC(=O)c2cccc(C)c2)c1` as the molecule, how does the fluorescence artifact activation read?
A: Its fluorescence artifact activation is 3.63% (inactive).

Q: Which fluorescence artifact activation does the source give for `CCc1ccc(C(=O)NNC(=O)c2cccc(N3C(=O)CCC3=O)c2)cc1` here?
A: The fluorescence artifact activation was 2.93% (inactive).

Q: With `CCN(CC)c1ccc2oc(=O)c(C)nc2c1` as the molecule, how does the fluorescence artifact activation read?
A: The fluorescence artifact activation was 124% (active).

Q: With `O=S1(=O)CCOC[C@H](CC2CCCCC2)N1Cc1ccccc1` as the molecule, how does the fluorescence artifact activation read?
A: Its fluorescence artifact activation is 0.05% (inactive).

Q: For `C[C@H](CO)N1C[C@H](C)[C@@H](CN(C)S(=O)(=O)c2cccs2)Oc2c(NC(=O)Nc3ccc4c(c3)OCO4)cccc2C1=O`, which fluorescence artifact activation is on record?
A: Its fluorescence artifact activation is 2.08% (inactive).

Q: For `O=S(=O)([N-]c1nc2ccccc2nc1-[n+]1ccc(-c2ccncc2)cc1)c1ccccc1`, which fluorescence artifact activation is on record?
A: The fluorescence artifact activation was 0.08% (inactive).

Q: Which fluorescence artifact activation does the source give for `CCC(=O)Nc1ccc2oc(-c3cccnc3)nc2c1` here?
A: Its fluorescence artifact activation is 77.1% (active).

Q: With `O=C1S/C(=C\c2ccc(N3CCOCC3)o2)C(=O)N1Cc1c(F)cccc1Cl` as the molecule, how does the fluorescence artifact activation read?
A: Its fluorescence artifact activation is 226% (active).

Q: Which fluorescence artifact activation does the source give for `OCC[n+]1ccc(/C=C/c2c[nH]c3ccccc23)cc1` here?
A: Its fluorescence artifact activation is 0% (inactive).

Q: With `N#C/C(=C\c1c[nH]c2ccccc12)C(=O)Nc1ncc(Cc2ccc(Cl)cc2Cl)s1` as the molecule, how does the fluorescence artifact activation read?
A: The fluorescence artifact activation was 5.66% (inactive).

Q: Which fluorescence artifact activation does the source give for `CCN1CCN(Cc2c(O)ccc3c2O/C(=C\C=C\c2ccccc2OC)C3=O)CC1` here?
A: The fluorescence artifact activation was 1.64% (inactive).

Q: With `O=C(CO/N=C/c1ccccc1OC(F)F)NCc1cccs1` as the molecule, how does the fluorescence artifact activation read?
A: The fluorescence artifact activation was 16.6% (active).

Q: Which fluorescence artifact activation does the source give for `O=C(/C=C/c1cn(CC(O)CN2CCCCCC2)c2ccccc12)c1cccs1` (stereo unspecified) here?
A: Its fluorescence artifact activation is 5.69% (inactive).

Q: For `Cc1ccc(CNc2cccnc2)cc1`, which fluorescence artifact activation is on record?
A: Its fluorescence artifact activation is 0.43% (inactive).

Q: With `CC(=O)c1cc2c(cc1N/C(=N/S(=O)(=O)c1ccc(Br)cc1)c1ccccc1)OCO2` as the molecule, how does the fluorescence artifact activation read?
A: Its fluorescence artifact activation is 0.13% (inactive).

Q: For `CCN(CC)c1nc2ccccc2nc1C(C#N)C(=O)NCCc1ccccc1` (stereo unspecified), which fluorescence artifact activation is on record?
A: Its fluorescence artifact activation is 164% (active).

Q: For `O=C1CSC(=S)N1c1ccc(O)cc1`, which fluorescence artifact activation is on record?
A: Its fluorescence artifact activation is 0.03% (inactive).

Q: With `Cc1cc(N2CCN(c3nc(-c4ccc([N+](=O)[O-])cc4)cs3)CC2)c2ccccc2n1` as the molecule, how does the fluorescence artifact activation read?
A: The fluorescence artifact activation was 3.28% (inactive).

Q: Which fluorescence artifact activation does the source give for `NC(=O)NC(Cc1ccccc1)C(=O)NCC1(N2CCCCC2)CCCCC1` (stereo unspecified) here?
A: Its fluorescence artifact activation is 7.54% (inactive).

Q: For `Nc1ccc2nc(-c3ccccc3)cnc2c1`, which fluorescence artifact activation is on record?
A: Its fluorescence artifact activation is 26.1% (active).

Q: For `CCN(c1ccccc1)S(=O)(=O)c1ccc(OC)c(NC(=O)Cn2cnc3c2c(=O)n(C)c(=O)n3C)c1`, which fluorescence artifact activation is on record?
A: The fluorescence artifact activation was 0.38% (inactive).

Q: For `O/C=c1\ccc2cccc3nc(C(F)(F)F)nc1c23`, which fluorescence artifact activation is on record?
A: The fluorescence artifact activation was 1630% (active).

Q: For `COC(=O)C(C)n1cnc2c(nnn2Cc2ccc(Cl)cc2)c1=O` (stereo unspecified), which fluorescence artifact activation is on record?
A: Its fluorescence artifact activation is 0.03% (inactive).

Q: For `CCN1CC=C2C(C#N)=C(N)C(C#N)(C#N)[C@H](c3ccoc3)[C@H]2C1`, which fluorescence artifact activation is on record?
A: Its fluorescence artifact activation is 0.03% (inactive).

Q: Which fluorescence artifact activation does the source give for `Nc1ccc2c(O)cc(S(=O)(=O)O)cc2c1` here?
A: Its fluorescence artifact activation is 0.19% (inactive).

Q: Which fluorescence artifact activation does the source give for `CCCCCCCCOc1ccc(C2OC34CCCCC3C(C#N)(C#N)C2(C#N)C(=N)O4)cc1` (stereo unspecified) here?
A: Its fluorescence artifact activation is 4.01% (inactive).

Q: For `Cc1cc(=O)c2c([nH]1)c(C)cc1[nH]c(C)c(C)c12`, which fluorescence artifact activation is on record?
A: The fluorescence artifact activation was 0.09% (inactive).

Q: With `CC1=Nc2ccccc2/C1=C/c1nc(-c2ccc(C)s2)oc1O` as the molecule, how does the fluorescence artifact activation read?
A: Its fluorescence artifact activation is 0.4% (inactive).

Q: For `CCCOc1ccc(Cn2c(=O)oc3ccc(C)cc32)cc1OC`, which fluorescence artifact activation is on record?
A: Its fluorescence artifact activation is 6.44% (inactive).

Q: Which fluorescence artifact activation does the source give for `COc1cc(C2C=C(c3cccs3)Nc3ncnn32)cc(OC)c1OC` (stereo unspecified) here?
A: Its fluorescence artifact activation is 0.2% (inactive).

Q: Which fluorescence artifact activation does the source give for `CCN1C(=O)[C@@H]2Cc3c([nH]c4ccccc34)C(c3ccc(OC)cc3)N2C1=S` (stereo partly specified) here?
A: The fluorescence artifact activation was -0.08% (inactive).

Q: With `COC(=O)c1sccc1NC(=O)CSCC(=O)O` as the molecule, how does the fluorescence artifact activation read?
A: Its fluorescence artifact activation is 0.05% (inactive).

Q: For `CC(C)C12CN(C(=O)c3ccccc3[N+](=O)[O-])CC(C(C)C)(CN(C(=O)c3ccccc3[N+](=O)[O-])C1)C2=O`, which fluorescence artifact activation is on record?
A: The fluorescence artifact activation was 0.02% (inactive).

Q: Which fluorescence artifact activation does the source give for `CN1C(=O)/C(=C/C=C2\SCCN2C)OC1=S` here?
A: Its fluorescence artifact activation is 1.7% (inactive).

Q: Which fluorescence artifact activation does the source give for `CCN(CC)c1ccc(/C=C(\C#N)C(N)=S)cc1` here?
A: The fluorescence artifact activation was 16.2% (active).

Q: For `N#Cc1c(-c2ccccc2F)cc(C2CC2)nc1SCC(=O)c1cccs1`, which fluorescence artifact activation is on record?
A: Its fluorescence artifact activation is 0.28% (inactive).

Q: Which fluorescence artifact activation does the source give for `CN1CCC/C1=C1/C(=O)N(c2ccccc2)N=C1NC(=O)Nc1cccc(Cl)c1` here?
A: The fluorescence artifact activation was 0.05% (inactive).

Q: Which fluorescence artifact activation does the source give for `Nc1ccc2cc3[nH]c4cc(N)ccc4c3nc2c1` here?
A: The fluorescence artifact activation was 2.11% (inactive).

Q: With `Cc1onc(-c2c(F)cccc2Cl)c1C(N)=S` as the molecule, how does the fluorescence artifact activation read?
A: The fluorescence artifact activation was 6.57% (inactive).

Q: For `Cc1ccc2c(c1)CCCN2CC(=O)N(C)c1c(N)n(Cc2ccccc2)c(=O)[nH]c1=O`, which fluorescence artifact activation is on record?
A: The fluorescence artifact activation was -0.05% (inactive).
